Data: ChEMBL document CHEMBL1125917, “Synthesis of halogen-substituted 1,5-benzothiazepine derivatives and their vasodilating and hypotensive activities” (1991)

Tests used:
Canis familiaris [1] = assay: Antihypertensive activity by the increase in the vertebral blood flow in anesthetized dogs expressed as duration of half of the maximum change in blood flow.; assay type: functional, Canis lupus familiaris
Procedure, shortened: (§1)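 Anesthetized dogs; compounds given intraarterially. Vertebral blood flow recorded, and a dose-response curve built from peak responses. Potency given as ratio to diltiazem, calculated from the dose-response curves. Half duration is the time, in minutes, that blood flow stays at one-half of the maximum change.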

Canis familiaris [2] = species: Canis familiaris; assay: Antihypertensive activity expressed as the ratio of the potency evaluated by increased vertebral blood flow (VBF) to that of diltiazem.; assay type: functional, Canis lupus familiaris; procedure, shortened: as §1
Cavia porcellus [3] = species: Cavia porcellus; assay: Increase in the coronary blood flow (CBF) was determined in isolated guinea pig heart at a dose of 30 ug/heart; assay type: functional, Artery
Procedure, shortened: (§2)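 Hartley guinea pig hearts perfused by the Langendorff method with modified Locke-Ringer solution containing defibrinated rabbit blood, at 40 cm H2O and 29 ± 1 °C. Compounds in saline injected into the aortic cannula at 3, 10, 30 or 100 μg/heart. Coronary flow measured by drop counter; graded by the lowest dose giving an increase of at least 0.5 mL/min.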

Cavia porcellus [4] = species: Cavia porcellus; assay: (§3) Increase in the coronary blood flow (CBF) was determined in isolated guinea pig heart at a dose of 100 ug/heart; assay type: functional; procedure, shortened: as §2
Rattus norvegicus [5] = assay: Change in blood pressure in spontaneously hypertensive rats 1 hr following 30 mg/kg p.o.; assay type: functional; details: route oral
Procedure, shortened: (§4)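 Male spontaneously hypertensive rats, fasted 20 h. Compounds dissolved in deionized water and given orally (30 mg/kg; some at 100 mg/kg). Blood pressure measured by tail-cuff in conscious animals. Change (mmHg) taken from the predosing value at 1 and 4 h, or 1 and 5 h, after dosing. N = 3-6.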

Rattus norvegicus [6] = assay: Hypotensive activity in SHR (spontaneously hypertensive rats) expressed as change in blood pressure(mmHg) after 5 hr dosing at a concentration of 30 mg/kg; assay type: functional; procedure, shortened: as §4
Cavia porcellus [7] = species: Cavia porcellus; assay: as §3; assay type: functional, Artery; procedure, shortened: as §2
Rattus norvegicus [8] = assay: Hypotensive activity in SHR (spontaneously hypertensive rats) expressed as change in blood pressure(mmHg) after 4 hr dosing at a concentration of 30 mg/kg; assay type: functional; procedure, shortened: as §4
Rattus norvegicus [9] = assay: Hypotensive activity in SHR (spontaneously hypertensive rats) expressed as change in blood pressure(mmHg) after 4 hr dosing at a concentration of 100 mg/kg; assay type: functional; procedure, shortened: as §4
Rattus norvegicus [10] = assay: Hypotensive activity in SHR (spontaneously hypertensive rats) expressed as change in blood pressure(mmHg) after 1 hr dosing at a concentration of 30 mg/kg; assay type: functional; procedure, shortened: as §4

COc1ccc(C2Sc3cc(F)ccc3N(CCN(C)C)C(=O)C2OC(=O)c2ccc([N+](=O)[O-])cc2)cc1 (stereo unspecified)
Half duration (Canis familiaris [1]): 48 min
Potency ratio (Canis familiaris [2]): 0.35
Increase in CBF (Cavia porcellus [3]): >0.5 mL/min

C=CCN(C)CCN1C(=O)C(OC(C)=O)C(c2ccc(OC)cc2)Sc2cc(Cl)ccc21 (stereo unspecified)
Half duration (Canis familiaris [1]): 37 min
Potency ratio (Canis familiaris [2]): 1
Increase in CBF (Cavia porcellus [4]): >0.5 mL/min
Change in blood pressure (Rattus norvegicus [5]): -29 delta mmHg
Change in blood pressure (Rattus norvegicus [6]): -17 delta mmHg

COc1ccc(C2Sc3cc(Cl)ccc3N(CCN(C)C)C(=O)C2OC)cc1 (single isomer, unassigned; (+))
Half duration (Canis familiaris [1]): 47 min
Potency ratio (Canis familiaris [2]): 0.58
Change in blood pressure (Rattus norvegicus [5]): -76.8 delta mmHg
Change in blood pressure (Rattus norvegicus [6]): -56.5 delta mmHg

CSc1ccc(C2Sc3cc(Cl)ccc3N(CCN(C)C)C(=O)C2O)cc1 (stereo unspecified)
Half duration (Canis familiaris [1]): 35 min
Potency ratio (Canis familiaris [2]): 0.09
Increase in CBF (Cavia porcellus [7]): >0.5 mL/min

COc1ccc(C2Sc3c(Cl)cccc3N(CCN(C)C)C(=O)C2O)cc1.Cl (stereo unspecified)
Half duration (Canis familiaris [1]): 52 min
Potency ratio (Canis familiaris [2]): 0.91
Increase in CBF (Cavia porcellus [3]): >0.5 mL/min

COc1ccc(C2Sc3cc(Cl)c(Cl)cc3N(CCN(C)C)C(=O)C2OC(C)=O)cc1.Cl (stereo unspecified)
Half duration (Canis familiaris [1]): 53 min
Potency ratio (Canis familiaris [2]): 0.51
Increase in CBF (Cavia porcellus [3]): >0.5 mL/min

CCN(C)CCN1C(=O)C(OC(C)=O)C(c2ccc(OC)cc2)Sc2cc(Cl)ccc21 (single isomer, unassigned; (+))
Half duration (Canis familiaris [1]): 46 min
Potency ratio (Canis familiaris [2]): 0.9
Increase in CBF (Cavia porcellus [4]): >0.5 mL/min
Change in blood pressure (Rattus norvegicus [5]): -55.5 delta mmHg
Change in blood pressure (Rattus norvegicus [6]): -22.3 delta mmHg

CCCCNC(=O)OC1C(=O)N(CCN(C)C)c2ccc(Cl)cc2SC1c1ccc(OC)cc1 (stereo unspecified)
Half duration (Canis familiaris [1]): 76 min
Potency ratio (Canis familiaris [2]): 0.31
Increase in CBF (Cavia porcellus [3]): >0.5 mL/min

COc1ccc(C2Sc3c(F)cccc3N(CCN(C)C)C(=O)C2OC(C)=O)cc1.Cl (stereo unspecified)
Half duration (Canis familiaris [1]): 43 min
Potency ratio (Canis familiaris [2]): 0.34
Increase in CBF (Cavia porcellus [4]): >0.5 mL/min
Change in blood pressure (Rattus norvegicus [5]): -39 delta mmHg
Change in blood pressure (Rattus norvegicus [8]): -60.3 delta mmHg

COc1ccc(C2Sc3cccc(Cl)c3N(CCN(C)C)C(=O)C2O)cc1.Cl (stereo unspecified)
Half duration (Canis familiaris [1]): 33 min
Potency ratio (Canis familiaris [2]): 0.2
Increase in CBF (Cavia porcellus [7]): >0.5 mL/min
Change in blood pressure (Rattus norvegicus [5]): -31.7 delta mmHg
Change in blood pressure (Rattus norvegicus [8]): -26 delta mmHg

COc1ccc(C2Sc3c(Cl)cccc3N(CCN(C)C)C(=O)C2O)cc1 (stereo in doubt; (+)-16m)
Half duration (Canis familiaris [1]): 46 min
Potency ratio (Canis familiaris [2]): 1.25
Increase in CBF (Cavia porcellus [3]): >0.5 mL/min
Change in blood pressure (Rattus norvegicus [5]): -46.7 delta mmHg
Change in blood pressure (Rattus norvegicus [8]): -30 delta mmHg

COc1ccc(C2Sc3cccc(Cl)c3N(CCN(C)C)C(=O)C2OC(C)=O)cc1.Cl (stereo unspecified)
Half duration (Canis familiaris [1]): 53 min
Potency ratio (Canis familiaris [2]): 0.62
Increase in CBF (Cavia porcellus [4]): >0.5 mL/min
Change in blood pressure (Rattus norvegicus [5]): -22 delta mmHg
Change in blood pressure (Rattus norvegicus [8]): -13.7 delta mmHg

COc1ccc(C2Sc3cc(Cl)ccc3N(CCN(C)C)C(=O)C2OCc2ccc([N+](=O)[O-])cc2)cc1 (single isomer, unassigned; (+))
Potency ratio (Canis familiaris [2]): 0.58
Increase in CBF (Cavia porcellus [4]): >0.5 mL/min
Change in blood pressure (Rattus norvegicus [5]): -11.5 delta mmHg
Change in blood pressure (Rattus norvegicus [6]): -8.8 delta mmHg

COc1ccc(C2Sc3cc(Cl)ccc3N(CCN(C)C)C(=O)C2O)cc1 (single isomer, unassigned; (-))
Half duration (Canis familiaris [1]): 23 min
Potency ratio (Canis familiaris [2]): 0.02
Increase in CBF (Cavia porcellus [4]): <0.5 mL/min
Change in blood pressure (Rattus norvegicus [5]; 30 mg/kg): 1 delta mmHg
Change in blood pressure (Rattus norvegicus [8]; 30 mg/kg): -20 delta mmHg

CCCCNC(=O)OC1C(=O)N(CCN(C)C)c2ccc(F)cc2SC1c1ccc(OC)cc1 (stereo unspecified)
Half duration (Canis familiaris [1]): 58 min
Potency ratio (Canis familiaris [2]): 0.16
Increase in CBF (Cavia porcellus [3]): >0.5 mL/min

CCN(C)CCN1C(=O)C(O)C(c2ccc(OC)cc2)Sc2cc(Cl)ccc21 (stereo unspecified)
Half duration (Canis familiaris [1]): 38 min
Potency ratio (Canis familiaris [2]): 0.28
Increase in CBF (Cavia porcellus [4]): >0.5 mL/min
Change in blood pressure (Rattus norvegicus [5]): -21.3 delta mmHg
Change in blood pressure (Rattus norvegicus [8]): -39.3 delta mmHg

COc1ccc(C2Sc3c(ccc(Cl)c3Cl)N(CCN(C)C)C(=O)C2O)cc1.Cl (stereo unspecified)
Half duration (Canis familiaris [1]): 80 min
Potency ratio (Canis familiaris [2]): 0.62
Increase in CBF (Cavia porcellus [3]): >0.5 mL/min

COc1ccc([C@@H]2Sc3ccccc3N(CCN(C)C)C(=O)[C@@H]2OC(C)=O)cc1 [DILTIAZEM]
Half duration (Canis familiaris [1]): 53 min
Potency ratio (Canis familiaris [2]): 1
Increase in CBF (Cavia porcellus [3]): >0.5 mL/min
Change in blood pressure (Rattus norvegicus [5]): -34 delta mmHg
Change in blood pressure (Rattus norvegicus [8]): -15 delta mmHg

CSc1ccc(C2Sc3cc(Cl)ccc3N(CCN(C)C)C(=O)C2OC(C)=O)cc1 (stereo unspecified)
Half duration (Canis familiaris [1]): 37 min
Potency ratio (Canis familiaris [2]): 0.21
Increase in CBF (Cavia porcellus [7]): >0.5 mL/min

CCC(=O)OC1C(=O)N(CCN(C)C)c2ccc(Cl)cc2SC1c1ccc(OC)cc1 (single isomer, unassigned; (+))
Half duration (Canis familiaris [1]): 64 min
Potency ratio (Canis familiaris [2]): 1.45
Increase in CBF (Cavia porcellus [3]): >0.5 mL/min
Change in blood pressure (Rattus norvegicus [5]): -67.7 delta mmHg
Change in blood pressure (Rattus norvegicus [9]): -60.7 delta mmHg

CCOC(=O)OC1C(=O)N(CCN(C)C)c2ccc(Cl)cc2SC1c1ccc(OC)cc1 (stereo unspecified)
Half duration (Canis familiaris [1]): 44 min
Potency ratio (Canis familiaris [2]): 0.29
Increase in CBF (Cavia porcellus [7]): >0.5 mL/min

COc1ccc(C2Sc3cc(Cl)ccc3N(CCN(C)C)C(=O)C2OC=O)cc1 (single isomer, unassigned; (+))
Half duration (Canis familiaris [1]): 44 min
Potency ratio (Canis familiaris [2]): 0.73
Increase in CBF (Cavia porcellus [4]): >0.5 mL/min
Change in blood pressure (Rattus norvegicus [5]): -60 delta mmHg
Change in blood pressure (Rattus norvegicus [9]): -72.7 delta mmHg

COc1ccc(C2Sc3cc(Cl)ccc3N(CCN(C)C)C(=O)C2OC(C)=O)cc1.Cl (stereo in doubt; 2b)
Half duration (Canis familiaris [1]): 69 min
Potency ratio (Canis familiaris [2]): 1.15
Increase in CBF (Cavia porcellus [3]): >0.5 mL/min

COc1ccc(C2Sc3c(Cl)cccc3N(CCN(C)C)C(=O)C2OC(C)=O)cc1.Cl (stereo in doubt; 2cc)
Half duration (Canis familiaris [1]): 72 min
Potency ratio (Canis familiaris [2]): 0.75
Increase in CBF (Cavia porcellus [3]): >0.5 mL/min

CCCN(C)CCN1C(=O)C(OC(C)=O)C(c2ccc(OC)cc2)Sc2cc(Cl)ccc21 (stereo unspecified)
Half duration (Canis familiaris [1]): 47 min
Potency ratio (Canis familiaris [2]): 0.5
Increase in CBF (Cavia porcellus [4]): >0.5 mL/min
Change in blood pressure (Rattus norvegicus [10]): -16 delta mmHg
Change in blood pressure (Rattus norvegicus [8]): -9 delta mmHg
